GASC-1 inh: inhibitors of human GASC-1 (JMJD2C) demethylase | inhibition, % at 2.35 µM | GST-JMJD2C(1-420) H3K9me3 demethylation, DELFIA europium | Q9H3R0 | AID 2099 | 0.069% of 330,000 active;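 active = more than half of a compound's replicate wells show inhibition beyond 50%, single wells judged on their own value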;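 also: signal counts dimethyl H3K9 product captured on neutravidin plate; 0% = median of DMSO wells and 100% = 0.3 times that DMSO median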
ADAM10 inh: inhibitors of human ADAM10. O14672. recombinant ADAM10, EDANS/DABCYL FRET peptide cleavage, 3 h. inhibition, % at 7 µM. 0.62% of 370,000 active. AID 720582;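 active = inhibition above a per-campaign cutoff equal to the mean of compounds falling between control-based bounds plus 3 SD, cut at about 20% in these data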;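 also: 0% = DMSO wells while the 100% control is not disclosed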
KLK7 zymogen act: activators of human kallikrein-7 zymogen; activation, % at 7 µM; AID 652039; 0.9% of 370,000 active; purified proKLK7, EDANS-DABCYL substrate fluorescence; 100% is mature enzyme control, 0% vehicle; P49862;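 active = activation above the mean of all tested compounds plus 3 SD, computed per campaign excluding outliers beyond control limits, cut at about 13% in these data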
NR2E3 ag-1: agonists of human nuclear receptor NR2E3; Q9Y5X4; GST-NR2E3/biotin-RetCOR TR-FRET, 1536-well; inhibition of corepressor binding, % at 4.78 µM; 0.12% of 320,000 active;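 active = percent inhibition above the cutoff of mean plus 3 SD of all tested compounds, set per screening campaign, cut at about 20% in these data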;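 also: 0% = DMSO wells and 100% = biotin wells as full block of FRET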
Target sequence (Q9Y5X4 whole entry, looked up): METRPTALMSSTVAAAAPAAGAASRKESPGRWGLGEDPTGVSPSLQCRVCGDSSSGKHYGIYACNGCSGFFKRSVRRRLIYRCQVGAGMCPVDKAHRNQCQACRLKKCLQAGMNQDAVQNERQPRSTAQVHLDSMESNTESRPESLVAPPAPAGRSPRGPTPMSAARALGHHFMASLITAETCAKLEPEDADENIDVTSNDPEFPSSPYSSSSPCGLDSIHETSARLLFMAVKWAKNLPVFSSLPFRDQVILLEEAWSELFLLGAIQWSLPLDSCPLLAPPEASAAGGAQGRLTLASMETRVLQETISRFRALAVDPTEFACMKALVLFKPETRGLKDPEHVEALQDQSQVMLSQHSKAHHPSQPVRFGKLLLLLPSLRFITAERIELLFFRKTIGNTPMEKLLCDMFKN
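System: GST-tagged NR2E3 plus biotinylated RetCOR corepressor; Amount: 1.35 nM GST-tagged NR2E3 final; Dosing: single nominal compound dose of 4.8 µM; Schedule: 5 h incubation at 4 °C; Technique: TR-FRET with europium anti-GST and streptavidin-D2, 340 nm excitation; Controls: biotin wells as high control, 0.6% DMSO wells as low control.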
NR2E3 ag-2: activates human NR2E3 receptor; Q9Y5X4; CHO-S Gal4-NCOR/VP16-NR2E3 two-hybrid, luciferase; 0.35% of 360,000 active; inhibition of corepressor binding, % at 3.98 µM;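 active = inhibition above the mean of all tested compounds plus 3 SD, cut at about 70% in these data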;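 also: 0% = DMSO with NR2E3 transfected cells and 100% = cells lacking NR2E3 construct; higher means lower luciferase signal from less NR2E3 corepressor binding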
ADAM17 inh: inhibits human ADAM17; P78536; recombinant ADAM17, EDANS/DABCYL FRET peptide cleavage; inhibition, % at 6.95 µM; 0.83% of 370,000 active;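 active = inhibition above the mean of compounds lying between control limits plus 3 SD, set per campaign, cut at about 8.5% in these data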;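 also: 0% = DMSO-only wells as the low control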
ADAM10 ctr: inhibits human ADAM10 in ADAM17 exosite counter-screen | shares compounds with ADAM17 inh | recombinant ADAM10, EDANS/DABCYL FRET peptide cleavage, 3 h | inhibition, % at 6.95 µM | 47% of 2,900 active | AID 743256;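 active = mean inhibition over the triplicate runs exceeds the activity threshold set in the earlier primary screen, cut at about 20% in these data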;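 also: 0% = DMSO wells and 100% = marimastat wells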
ADAM17 confirm: human ADAM17 inhibition, confirmation | shares compounds with ADAM17 inh | recombinant ADAM17, EDANS/DABCYL QFRET peptide cleavage | inhibition, % at 6.95 µM | 65% of 2,900 active | AID 743257;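 active = mean inhibition across replicates above the hit cutoff set in the primary screen, cut at about 8.5% in these data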;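 also: 0% = DMSO wells and 100% = marimastat wells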
Active calls of the source: *; i = inactive; / = no result shown. Sampled rows, rich in hits. Any-hit rate of the full collection: about 2.5%.

SMILES | GASC-1 inh | ADAM10 inh | KLK7 zymogen act | NR2E3 ag-1 | NR2E3 ag-2 | ADAM17 inh | ADAM10 ctr | ADAM17 confirm
COCCNC(=O)Cn1ccc2cc(S(=O)(=O)N3CCCCC3)ccc21 | 1 | 1 | -1 | -2 | -25 | -4 | / | /
C[C@@H]1CCN(C2CC2)S(=O)(=O)c2c(cccc2N2CC[C@@H](O)C2)O1 | / | -10 | 0 | / | / | -6 | / | /
CC(C)Oc1ccc2c(=O)c(-c3ccccc3)coc2c1 | -19 | 1 | 0 | -1 | -166 | -3 | / | /
COCCCNC(=O)Cn1nc(-c2ccccc2OC)ccc1=O | 3 | 8 | 0 | 1 | -13 | 10* | 10 | 2
C/C(=N\NC(=O)CNC(=O)C(c1ccccc1)c1ccccc1)c1ccc(C(C)(C)C)cc1 | 8 | 13 | 0 | 4 | -28 | 10* | 4 | 2
Nc1ncc2c(n1)-c1cc(Cl)ccc1SC2 | -4 | 10 | 0 | 9 | 18 | 10* | 7 | 8
Cc1cccc(-n2c(Cc3ccccc3)nnc2SCC(=O)N2CCOCC2)c1 | 0 | 15 | 0 | -3 | 10 | 12* | -2 | 3
O=C(c1cc(-c2ccc(F)cc2)nc2ccccc12)N1CCC1 | -7 | -55 | 0 | / | 0 | -16 | / | /
Fc1ccccc1Cn1nnc2c(-n3ccnc3)ncnc21 | 17 | 10 | 0 | 0 | 0 | 8.7* | -8 | 0
Cc1cc(C)c(C(CC(=O)c2cccs2)C(C#N)C#N)c(C)c1 (stereo not drawn) | 7 | -11 | 1 | 0 | 5 | -6 | / | /
COc1cc(C(c2c(C)[nH][nH]c2=O)c2c(C)[nH][nH]c2=O)ccc1OCc1ccc([N+](=O)[O-])cc1 | 5 | 16 | -1 | -1 | -49 | 10* | 16 | 13*
CN(C)S(=O)(=O)c1ccc(S(=O)(=O)Nc2ccc3c(c2)oc2ccccc23)cc1 | -2 | 19 | 0 | -3 | -21 | 9.2* | 34* | 17*
CC(c1ccccc1)n1c(SCC(=O)N2CC(=O)Nc3ccccc32)nc2ccccc2c1=O (stereo not drawn) | -5 | 15 | 1 | -5 | 13 | 8.9* | 37* | 16*
N#Cc1c(=O)c2nc(NCCCO)ncc2n2c(=O)c3ccccc3[nH]c12 | 14 | -5 | -6 | -1 | -13 | 0 | / | /
COC(=O)C(Cc1cnc(Cl)s1)(C(=O)OC)c1ccc([N+](=O)[O-])cc1[N+](=O)[O-] | 5 | -7 | 1 | -1 | -14 | -2 | / | /
CNS(=O)(=O)c1cccc(C(=O)NNC(=O)c2ccc(COc3ccccc3)cc2)c1 | -9 | -6 | 0 | 2 | -23 | 0 | / | /
CCOc1cccc(-c2c(C(=O)N/N=C/c3ccc(C)s3)nnn2-c2nonc2N)c1 | 6 | 13 | 1 | 2 | -1 | 9.7* | -20 | 3
CCc1nc2c(OCCC3CCCCC3)cccn2c1N(C)C(=O)c1cccs1 | / | 17 | 0 | / | -23 | 9.4* | 21* | 12*
C=C(C)COc1ccc(-c2n[nH]c(C)c2-c2ccc(Br)cc2)c(O)c1 | -10 | 18 | -1 | -2 | -59 | 11* | 22* | 12*
COc1ccc(/C(O)=C2/C(=O)C(=O)N(CCCN3CCOCC3)C2c2ccc(Cl)cc2)cc1 (stereo not drawn) | / | -17 | 0 | / | -4 | -5 | / | /
COc1cccc(NC(=O)CC2S/C(=N\S(=O)(=O)c3ccccc3)N(c3ccccc3)C2=O)c1 (stereo not drawn) | -3 | 16 | 0 | -2 | -5 | 10* | 15 | 9.8*
C=C(C)c1cccc(C(C)(C)NC(=O)N2CCOCC2)c1 | 7 | 5 | 0 | 3 | -30 | -2 | / | /

From PubChem
